Fibroblast inh: blocks proliferation of human lung fibroblasts; LL 47 human lung fibroblast viability, ATP luminescence; stronger effect = lower value; viability, % at 10 µM; 85,000 tested, 1.1% active; AID 719;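 active means viability at or below 50% in the single dose screen; inactive means viability above 50%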;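 further: compound exposure lasted 72 h before the ATP readout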
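Benchmarks: Cell-only wells, no compound | Test system: LL 47 human lung fibroblasts, passage 12 or lower | Input: 1,150 cells/well | Measured by: CellTiter-Glo luminescence measuring cellular ATP | Medium: IMEM, 15% FBS supplement | Schedule: Overnight attachment after seeding, then 72 h compound exposure at 37 °C | Doses: Compound addition at 0.1% DMSO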
Ecoli tolC: E. coli tolC mutant growth inhibition | E. coli BW25113 tolC mutant growth, OD615 | growth inhibition, % at 10 µM (by protocol) | 65,000 tested, 2.2% active;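 active means growth inhibition at or above a cutoff equal to the mean over every tested compound plus 3 SD, cut at about 60% in these data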;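 further: growth measured after 20 h incubation at 37 °C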
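Test system: tolC-deleted E. coli BW25113; medium: LB with kanamycin 50 µg/mL; compound: single-point testing at 10 µM; incubation: 20 h compound exposure of bacteria at 37 °C; signal: OD at 615 nm; evaluation: growth inhibition in percent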
HUVEC inhibit: human endothelial cell proliferation inhibition | viability, % at 10 µM (by protocol) | 86,000 tested, 1.1% active | HUVEC proliferation, CellTiter-Glo luminescence, 72 h; stronger effect = lower value;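 active means viability at or below 30%; inactive means viability above 30%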
Ecoli WT expand: growth inhibitors of E. coli BW25113 wild type; growth inhibition, % at 100 µM; AID 710; 98,000 tested, 0.15% active; OD600 absorbance;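 active means growth inhibition above about 50% at one test dose, limit read from the data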;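 further: growth measured after 20 h incubation at 37 °C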
Jurkat viability: cytotoxic compounds reducing Jurkat cell viability | Jurkat E6.1 viability, ATP luminescence, 48 h | 56,000 tested, 1.2% active | inhibition, % at 4 µM | AID 463;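 active means inhibition above the mean inhibition of all tested compounds plus 3 SD, cut at about 28% in these data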
H69AR growth 86K: growth inhibitors of human H69AR lung tumor cells | 85,000 tested, 6% active | viability, % at 10 µM | H69AR lung tumor viability, ATP luminescence, 72 h; stronger effect = lower value;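 active means viability at or below 40%; inactive means viability above 40%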;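 further: multidrug resistant small cell line overexpressing MRP-1 efflux transporter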
Hits are given with their value; i = inactive; nt = no result shown. Only some compounds are listed: those with a hit (about 6.4% of all), similar ones and a draw of the others.

SMILES | Fibroblast inh | Ecoli tolC | HUVEC inhibit | Ecoli WT expand | Jurkat viability | H69AR growth 86K
O=C(/C=C/c1ccccc1)NC(=S)NNC(=O)c1ccco1 | i | nt | i | nt | nt | 25
Cc1ccc(-c2noc(CN(C(=O)c3cccs3)C(C)C)n2)cc1 | i | i | i | i | i | i
Cc1ccc(-c2nnc(Cc3ccc(Cl)cc3)o2)cc1 | i | nt | i | i | nt | i
c1ccc(Cn2c(CNc3nc4ccccc4n3CCN3CCCCC3)nc3ccccc32)cc1 | i | nt | 15 | nt | nt | 9.6
CC(=O)Nc1cccc(NC(=O)c2cc3ccccc3o2)c1 | i | i | i | i | i | i
CCOC(=O)c1c2c(n(C)c1COC)C(=O)C(=O)c1ccc(Br)cc1-2 | 2.2 | nt | 2.1 | nt | nt | 1.5
COc1ccc2c(c1)c(=O)oc1cc(OCC(=O)N3CCC(C)CC3)ccc12 | i | i | i | i | nt | i
Cc1cc(C(=O)OCC(=O)N2CCN(C(=O)c3ccco3)CC2)c(C)n1-c1ccc(F)cc1 | i | i | i | i | i | i
O=C(COC(=O)c1ccccc1NC(=O)c1ccco1)Nc1ccc2c(c1)OCO2 | i | i | i | i | i | 38
O=C(CSc1nc(-c2ccco2)cc(C(F)(F)F)n1)Nc1ccc(C(=O)N2CCOCC2)cc1 | i | nt | i | nt | nt | i
CCCc1ccc(OCc2nc(-c3ccc(NC(=O)c4ccco4)cc3)no2)cc1 | i | i | i | i | i | 9.2
O=C(Nc1nc2c(c(=O)[nH]1)CCCC2)C1CC1 | i | nt | i | i | nt | i
c1ccc(Cc2nnc(-c3ccccc3)o2)cc1 | 9.6 | i | i | i | i | i
CCC1/C(=N\O)CC(c2ccco2)NC1c1ccco1 (stereo not drawn) | nt | nt | nt | i | nt | nt
Cc1nc2ccccc2n1C(=O)c1cc(-c2ccc(Br)cc2)nc2ccccc12 | nt | nt | nt | i | nt | nt
O=C(/C=C/c1ccc(Br)cc1)NC(=S)NNC(=O)c1ccco1 | i | nt | i | nt | nt | 36
Cc1cc(NC(=O)c2ccc3c(c2)C(=O)N(CCC(C)C)C3=O)no1 | i | i | i | i | i | 40
Cc1nnc(SCc2ccccc2)nc1/C=C/NOCc1ccc(Cl)cc1Cl | i | nt | i | i | nt | 2.3
CCN(CC)c1cc(C)c2cc(NC(=O)c3ccc(Br)o3)ccc2n1 | i | nt | 28 | i | nt | i
COc1ccc(-c2csc(N(CCc3ccc(OC)c(OC)c3)C(=O)COc3ccccc3)n2)cc1 | nt | nt | nt | i | nt | nt
OC(c1ccc(OCc2ccccc2)cc1)c1nnc(-c2ccccc2)o1 (stereo not drawn) | nt | nt | nt | i | nt | nt
CCOC(=O)N1CCC(n2c(=S)[nH]c3cc(OC)c(OC)cc3c2=O)CC1 | i | i | i | i | nt | 34
CC(C)Cn1c(N)c(C(=O)COC(=O)c2ccc3c(c2)OCCO3)c(=O)n(C)c1=O | i | i | i | i | i | i
CCC1(C)Cc2c(sc3c2c(=O)n(C)c2nnc(SCCc4ccccc4)n32)CO1 (stereo not drawn) | i | i | i | i | i | i
Nc1nc(Nc2ccccc2)nc2ccccc12 | i | i | i | i | i | i
SMILES | Fibroblast inh | Ecoli tolC | HUVEC inhibit | Ecoli WT expand | Jurkat viability | H69AR growth 86K
CN(Cc1ccccc1)S(=O)(=O)c1ccc(S(=O)(=O)N(Cc2ccc(F)cc2)C2CCCC2)cc1 | i | nt | i | i | nt | 32
COC(=O)[C@@H](NC(=O)Nc1cccc(OC)c1)C(C)C | i | nt | i | i | nt | i
O=C(CSc1nc(O)c(C2CCCCC2)c(=O)[nH]1)Nc1ccc(Cl)cc1 | nt | 62 | nt | i | i | nt
CC(OC(=O)c1snc(C(=O)NC2CCCCC2)c1N)C(=O)NC1CCCCC1 (stereo not drawn) | i | nt | i | nt | nt | 22.6
Cc1ccc2nc(NC(=O)c3ccc(Cl)s3)sc2c1 | i | i | i | i | i | 20
COc1cc(NS(=O)(=O)c2ccc(C)cc2)ccc1-n1cnnn1 | i | i | i | i | i | i
Cc1cc(NCCCn2ccnc2)n2ncc(-c3ccccc3)c2n1 | i | i | i | i | i | 27.4
c1cnc(N2CCN(c3ncnc4c3oc3ccccc34)CC2)nc1 | i | i | i | nt | i | i
O=C(Nc1ccc(Cl)cc1)N1CCC(c2nc(-c3ccc(F)cc3)no2)CC1 | i | 72 | i | i | i | i
CNc1nnc(-c2cc3cc(Cl)ccc3oc2=O)s1 | i | nt | i | i | nt | i
N/C(=N\c1nc2c(c(=O)[nH]1)CCCC2)Nc1ccccc1Sc1ccccc1 | i | nt | i | i | nt | i
COC(=O)c1ccc(-c2ncc(-c3cccc4ccccc34)o2)cc1 | i | nt | i | nt | nt | 36
CCNc1nc(NC(C)C)nc(N(C#N)CCOc2ccc(Cl)cc2Cl)n1 | i | 75 | i | i | i | 22
Cc1ccc(S(=O)(=O)Oc2ccc(C(c3c(C)[nH][nH]c3=O)c3c(C)[nH][nH]c3=O)cc2)cc1 | i | nt | i | i | nt | i
O=C(O)CC1CCC(=C(Cl)Cl)C1 (stereo not drawn) | i | i | i | i | i | 1.3
COc1cc(Cl)c(C)cc1NC(=O)CNC(=O)Cn1cnc2ccccc2c1=O | nt | nt | nt | i | nt | nt
COc1cccc(C(=O)Nc2ccc(NC(=O)C(C)(C)C)cn2)c1 | nt | i | i | i | nt | 36.7
Cc1c(CN(C)C(=O)c2ccc(Br)o2)cnn1C | i | nt | i | nt | nt | i
Oc1ccccc1CNc1ccc(Br)cn1 | 6.4 | nt | 9.3 | i | nt | i
Cc1cc(C)nc(Nc2n[nH]c(COc3ccccc3)n2)n1 | i | i | i | nt | i | i
CCOC(=O)c1c(-c2cccs2)csc1NC(=O)c1ccco1 | i | i | i | nt | i | i
CCOc1ccccc1C(=O)N1CCN=C1SCc1cccnc1 | i | i | i | i | i | i
Cc1cc(=O)[nH]c2c1c(C)nn2C1CCOC(C)(C)C1 (stereo not drawn) | i | nt | i | i | nt | i
CCc1ccc(-c2ccc(C(=O)C(F)(F)F)[nH]2)cc1 | nt | nt | nt | i | nt | nt
CCCOc1ccc(C(=O)CCC(=O)OCC(=O)N2CC(=O)Nc3ccccc32)cc1 | nt | nt | nt | i | nt | nt
CSc1nsc(SCc2ccc(F)cc2)n1 | nt | i | i | i | i | 30
O=C(CSc1nc2ccccc2o1)Nc1ccccc1N1CCCCCC1 | i | 73 | i | i | i | i
O=C(COc1ccccc1)n1nc(-c2ccc(Cl)cc2)nc1NCc1ccco1 | i | i | i | i | i | 12
Cc1ccc(S(=O)(=O)NCC(c2ccccc2)N2CCN(CCC#N)CC2)cc1 (stereo not drawn) | i | i | i | i | i | i
CCOC(=O)c1cc2oc(C)cc2n1CC(=O)OC1CCCCC1 | i | 74 | i | i | i | i
